ChEMBL document CHEMBL3272290, “Contragestational agents. 1. Steroidal O-aryloximes” (J Med Chem, 1977)
Active and inactive are the calls of the source. The calls are words filed in the database; no cut-off is given here.

Key:
[1] = system: Rattus norvegicus; assay: Antifertility activity in Wistar rat assessed as inhibition of preimplantive gestation by measuring resorptions at 20 mg/kg, po administered in days 9 to 12 of pregnancy measured on day 21; assay type: functional; design: scale not given: the % may be the effect or the level left
Method in brief: (§1)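 Groups of five pregnant female Wistar-derived rats dosed orally on days 9–12 of pregnancy, in sesame oil at 0.5 mL per 200 g body weight. Read-out was the percentage of resorptions.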

[2] = system: Rattus norvegicus; assay: Antifertility activity in Wistar rat assessed as inhibition of preimplantive gestation by measuring resorptions at 2.5 mg/kg, po administered in days 9 to 12 of pregnancy measured on day 21; assay type: functional; design: scale not given: the % may be the effect or the level left; method in brief: as §1
[3] = system: Rattus norvegicus; assay: Androgenic activity in po dosed castrate immature Wistar rat assessed as dose required to produce significant increase in ventral prostate weight administered qd for 7 days; assay type: functional; settings: Prostate gland, 168 h, read-out: MED
Method in brief: (§2)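 Castrated immature rats dosed orally once a day for 7 days, in sesame oil at 0.2 mL per dose. Read-out was ventral prostate weight. Potency is expressed relative to 17-methyltestosterone. MED is the smallest tested dose giving a significant rise in ventral prostate weight.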

[4] = system: Rattus norvegicus; assay: Antifertility activity in Wistar rat assessed as inhibition of preimplantive gestation by measuring resorptions at 2.5 mg/kg, po administered in day 11 of pregnancy measured on day 21; assay type: functional, organism-based; design: dose 2.5 mg/kg
[5] = system: Rattus norvegicus; assay: Antifertility activity in Wistar rat assessed as inhibition of preimplantive gestation by measuring resorptions at 5 mg/kg, po administered in days 1 to 6 of pregnancy measured on day 21; assay type: functional, organism-based; design: dose 5 mg/kg
[6] = system: Rattus norvegicus; assay: Estrogenic activity in rat at 10 to 100 mg/kg; assay type: functional, organism-based
[7] = system: Oryctolagus cuniculus; assay: Estrogenic activity in rabbit at 10 to 100 mg/kg; assay type: functional, organism-based
[8] = system: Rattus norvegicus; assay: Androgenic activity in rat at 10 to 100 mg/kg; assay type: functional, organism-based
[9] = system: Oryctolagus cuniculus; assay: Androgenic activity in rabbit at 10 to 100 mg/kg; assay type: functional, organism-based
[10] = system: Rattus norvegicus; assay: Progestational activity in rat at 10 to 100 mg/kg; assay type: functional, organism-based
[11] = system: Oryctolagus cuniculus; assay: Progestational activity in rabbit at 10 to 100 mg/kg; assay type: functional, organism-based
[12] = system: Rattus norvegicus; assay: Antiestrogenic activity in rat at 10 to 100 mg/kg; assay type: functional, organism-based
[13] = system: Oryctolagus cuniculus; assay: Antiestrogenic activity in rabbit at 10 to 100 mg/kg; assay type: functional, organism-based
[14] = system: Rattus norvegicus; assay: Antiandrogenic activity in rat at 10 to 100 mg/kg; assay type: functional, organism-based
[15] = system: Oryctolagus cuniculus; assay: Antiandrogenic activity in rabbit at 10 to 100 mg/kg; assay type: functional, organism-based
[16] = system: Rattus norvegicus; assay: Antiprogestational activity in rat at 10 to 100 mg/kg; assay type: functional, organism-based
[17] = system: Oryctolagus cuniculus; assay: Antiprogestational activity in rabbit at 10 to 100 mg/kg; assay type: functional, organism-based
[18] = system: Rattus norvegicus; assay: Toxicity in rat assessed as adverse effect at 10 to 100 mg/kg; assay type: organism-based; design: dose 10-100 mg/kg; settings: in vivo
[19] = system: Oryctolagus cuniculus; assay: Toxicity in rabbit assessed as adverse effect at 10 to 100 mg/kg; assay type: organism-based; design: dose 10-100 mg/kg; settings: in vivo
[20] = system: Rattus norvegicus; assay: Androgenic activity in castrate immature Wistar rat at 2.5 mg/kg, po qd for 7 days relative to 17-methyl-testosterone; assay type: functional; method in brief: as §2
[21] = system: Rattus norvegicus; assay: Antifertility activity in Wistar rat assessed as inhibition of preimplantive gestation by measuring resorptions at 5 mg/kg, po administered in days 9 to 12 of pregnancy measured on day 21; assay type: functional; design: scale not given: the % may be the effect or the level left; method in brief: as §1
[22] = system: Rattus norvegicus; assay: Antifertility activity in Wistar rat assessed as inhibition of preimplantive gestation by measuring resorptions at 10 mg/kg, po administered in days 9 to 12 of pregnancy measured on day 21; assay type: functional; design: scale not given: the % may be the effect or the level left; method in brief: as §1
[23] = system: Rattus norvegicus; assay: Androgenic activity in castrate immature Wistar rat at 10 mg/kg, po qd for 7 days relative to 17-methyl-testosterone; assay type: functional; method in brief: as §2
[24] = system: Rattus norvegicus; assay: Antifertility activity in Wistar rat assessed as inhibition of preimplantive gestation by measuring resorptions at 36 mg/kg, po administered in days 9 to 12 of pregnancy measured on day 21; assay type: functional; design: scale not given: the % may be the effect or the level left
Method in brief: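 Given orally in sesame oil (0.5 mL per 200 g body weight) to groups of five female Wistar-derived rats on days 9–12 of pregnancy. Outcome scored as percent resorptions.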

[25] = system: Rattus norvegicus; assay: Antifertility activity in Wistar rat assessed as inhibition of preimplantive gestation by measuring resorptions at 50 mg/kg, po administered in days 9 to 12 of pregnancy measured on day 21; assay type: functional; design: scale not given: the % may be the effect or the level left; method in brief: as §1

C[C@]12CC[C@H]3[C@@H](CCC4=C/C(=N/Oc5ccc([N+](=O)[O-])cc5[N+](=O)[O-])C=C[C@@]43C)[C@@H]1CC[C@@H]2O
Activity [1]: 92.6%

CC(=O)O[C@H]1CC[C@H]2[C@@H]3CC[C@H]4C/C(=N/Oc5ccc([N+](=O)[O-])cc5)[C@H](Cl)C[C@]4(C)[C@H]3CC[C@]12C [NISTERIME ACETATE]
Activity [2]: 100% | minimal effective dose [3]: > 90 mg/kg | inhibition [4]: Active | inhibition [5]: Active | Activity [6]: inactive | Activity [7]: inactive | Activity [8]: inactive | Activity [9]: inactive | Activity [10]: inactive | Activity [11]: inactive | Activity [12]: inactive | Activity [13]: inactive | Activity [14]: inactive | Activity [15]: inactive | Activity [16]: inactive | Activity [17]: inactive | Activity [18]: Non-toxic | Activity [19]: Non-toxic

CC(=O)O[C@H]1CC[C@H]2[C@@H]3CC[C@H]4C/C(=N/Oc5ccc([N+](=O)[O-])cc5)CC[C@]4(C)[C@H]3CC[C@]12C
Activity [2]: 96.6% | Activity [20]: 2.5% | minimal effective dose [3]: 30 mg/kg

C[C@]12CC/C(=N\Oc3ccc([N+](=O)[O-])cc3[N+](=O)[O-])C=C1CC[C@@H]1[C@@H]2CC[C@@]2(C)[C@H]1CC[C@]2(C)O
Activity [1]: 2.2%

C[C@]12CC/C(=N\Oc3ccc([N+](=O)[O-])cc3)C[C@@H]1CC[C@@H]1[C@@H]2CC[C@]2(C)C(=O)CC[C@@H]12
Activity [21]: 100%

C[C@]12C[C@@H](Cl)/C(=N\Oc3ccc([N+](=O)[O-])cc3)C[C@@H]1CC[C@@H]1[C@@H]2CC[C@]2(C)[C@@H](O)CC[C@@H]12
Activity [21]: 100%

C[C@]12CC[C@H]3[C@@H](CCC4=C/C(=N/Oc5ccc([N+](=O)[O-])cc5[N+](=O)[O-])CC[C@@]43C)[C@@H]1CC[C@@H]2O
Activity [22]: 80.8% | Activity [23]: 80% | minimal effective dose [3]: 1.5 mg/kg

C[C@]12CC[C@H]3[C@@H](CCC4=C/C(=N/Oc5ccc([N+](=O)[O-])cc5)CC[C@@H]43)[C@@H]1CC[C@@H]2O
Activity [1]: 63.9%

C[C@]12CC/C(=N\Oc3ccc([N+](=O)[O-])cc3)C[C@@H]1CC[C@@H]1[C@@H]2CC[C@]2(C)/C(=N/O)CC[C@@H]12
Activity [24]: 0%

C[C@]12CC[C@H]3[C@@H](CCC4=C/C(=N/Oc5ccc([N+](=O)[O-])cc5)C=C[C@@]43C)[C@@H]1CC[C@@H]2O
Activity [1]: 6%

C[C@]12CC[C@H]3[C@@H](CCC4=C/C(=N/Oc5ccccn5)CC[C@@H]43)[C@@H]1CC[C@@H]2O
Activity [1]: 100%

CCCCCCC(=O)O[C@H]1CC[C@H]2[C@@H]3CC[C@H]4C/C(=N/Oc5ccc([N+](=O)[O-])cc5)CC[C@]4(C)[C@H]3CC[C@]12C
Activity [21]: 100%

C[C@]12CC[C@H]3[C@@H](CCC4=C/C(=N/Oc5ccc([N+](=O)[O-])cc5[N+](=O)[O-])CC[C@@H]43)[C@@H]1CC[C@@H]2O
Activity [1]: 100%

C[C@]12C[C@@H](Br)/C(=N\Oc3ccc([N+](=O)[O-])cc3)C[C@@H]1CC[C@@H]1[C@@H]2CC[C@]2(C)C(=O)CC[C@@H]12
Activity [2]: 100%

C[C@]12CC/C(=N\Oc3ccc([N+](=O)[O-])cc3C(F)(F)F)C[C@@H]1CC[C@@H]1[C@@H]2CC[C@]2(C)[C@@H](O)CC[C@@H]12
Activity [25]: 0%

C[C@]12C[C@@H](Br)/C(=N\Oc3ccc([N+](=O)[O-])cc3)C[C@@H]1CC[C@@H]1[C@@H]2CC[C@]2(C)[C@@H](O)CC[C@@H]12
Activity [2]: 100%
